Assay results published in ChEMBL document CHEMBL4330094, “Potent Metabolic Sialylation Inhibitors Based on C-5-Modified Fluorinated Sialic Acids” (J Med Chem, 2019).
pEC50: −log10 of the molar value. Calls of active or inactive are those of the source. No cut-off for these calls is given here.

Test system: B16-F10
Assay: Effect on total cell surface glycosylation in mouse B16F10 cells assessed as inhibition of biotinylated PHA-L lectin binding at 102.4 uM after 3 days by flow cytometry
Assay type: cell-based
Details: b16-f10, 72 h
Procedure, shortened: (§1)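 B16-F10 cells were exposed 3 days to 102.4 µM compound or DMSO. Staining used biotinylated lectins (AAL 5, PNA 5, GSL-I 1, LCA 1, PHA-L 1, PSA 1, SJA 1, WGA 1 µg/ml) in carbo-free blocking buffer with 1 mM CaCl and 1 mM MgCl for 45-60 min at 4 °C, then streptavidin-PE for 20 min at 4 °C. Flow cytometry read-out was MFI, mean ± SEM from two independent experiments.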

Compound | Activity
COC(=O)C1(OC(C)=O)O[C@@H]([C@H](OC(C)=O)[C@@H](COC(C)=O)OC(C)=O)[C@H](NC(=O)OC(C)(C)C)[C@@H](OC(C)=O)[C@H]1F (some centres undefined) | Non-Toxic

Test system: B16-F10
Assay: Effect on total cell surface glycosylation in mouse B16F10 cells assessed as inhibition of biotinylated SJA-lectin binding at 102.4 uM after 3 days by flow cytometry
Assay type: cell-based
Details: b16-f10, 72 h
Procedure, shortened: as §1

Compound | Activity
COC(=O)C1(OC(C)=O)O[C@@H]([C@H](OC(C)=O)[C@@H](COC(C)=O)OC(C)=O)[C@H](NC(=O)OC(C)(C)C)[C@@H](OC(C)=O)[C@H]1F (some centres undefined) | Non-Toxic

Test system: B16-F10
Assay: Effect on total cell surface glycosylation in mouse B16F10 cells assessed as inhibition of biotinylated AAL-lectin binding at 102.4 uM after 3 days by flow cytometry
Assay type: cell-based
Details: b16-f10, 72 h
Procedure, shortened: as §1

Compound | Activity
COC(=O)C1(OC(C)=O)O[C@@H]([C@H](OC(C)=O)[C@@H](COC(C)=O)OC(C)=O)[C@H](NC(=O)OC(C)(C)C)[C@@H](OC(C)=O)[C@H]1F (some centres undefined) | Non-Toxic

Test system: B16-F10
Assay: Effect on total cell surface glycosylation in mouse B16F10 cells assessed as inhibition of biotinylated LCA-lectin binding at 102.4 uM after 3 days by flow cytometry
Assay type: cell-based
Details: b16-f10, 72 h
Procedure, shortened: as §1

Compound | Activity
COC(=O)C1(OC(C)=O)O[C@@H]([C@H](OC(C)=O)[C@@H](COC(C)=O)OC(C)=O)[C@H](NC(=O)OC(C)(C)C)[C@@H](OC(C)=O)[C@H]1F (some centres undefined) | Non-Toxic

Test system: B16-F10
Assay: Effect on total cell surface glycosylation in mouse B16F10 cells assessed as inhibition of biotinylated GSL1-lectin binding at 102.4 uM after 3 days by flow cytometry
Assay type: cell-based
Details: b16-f10, 72 h
Procedure, shortened: as §1

Compound | Activity
COC(=O)C1(OC(C)=O)O[C@@H]([C@H](OC(C)=O)[C@@H](COC(C)=O)OC(C)=O)[C@H](NC(=O)OC(C)(C)C)[C@@H](OC(C)=O)[C@H]1F (some centres undefined) | Non-Toxic

Test system: B16-F10
Assay: Inhibition of sialyltransferase in mouse B16-F10 cells assessed as recovery time for sialylation at 25.6 uM pretreated for 3 days followed by washing and re-seeding and measured after 6 days by biotinylated MAL2 lectin-based flow cytometry
Assay type: cell-based
Details: not given
Procedure, shortened: (§2)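 B16-F10 cells were pretreated 3 days with 25.6 or 51.2 µM compound or DMSO, washed, reseeded, and sampled daily for 6 days. They were stained with biotinylated MALII (5 µg/ml, 45-60 min, 4 °C) plus streptavidin-PE. Flow cytometry MFI was normalized to control as % lectin binding.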

Compound | sialylation recovery time
COC(=O)C1(OC(C)=O)O[C@@H]([C@H](OC(C)=O)[C@@H](COC(C)=O)OC(C)=O)[C@H](NC(=O)OC(C)(C)C)[C@@H](OC(C)=O)[C@H]1F (some centres undefined) | Active

Test system: not listed separately
Assay: Inhibition of sialyltransferase in mouse B16F10 cells assessed as decrease in lectin binding after 3 days by biotinylated MAL2 lectin and streptavidin-PE based flow cytometry
Assay type: cell-based
Details: not given
Procedure, shortened: (§3)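 Each cell line was incubated 3 days with increasing compound concentrations or equivalent DMSO. Cells were stained with biotinylated MALII (5 µg/ml) in carbo-free blocking buffer with 1 mM CaCl/MgCl for 45-60 min at 4 °C, washed in PBS/1% BSA/0.02% azide, then stained with streptavidin-PE for 20 min at 4 °C. For flow cytometry, MFI was normalized to control as % lectin binding.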

pEC50 | Compound
5.46 | COC(=O)C1(OC(C)=O)O[C@@H]([C@H](OC(C)=O)[C@@H](COC(C)=O)OC(C)=O)[C@H](NC(=O)OC(C)(C)C)[C@@H](OC(C)=O)[C@H]1F (some centres undefined)

Test system: not listed separately
Assay: Inhibition of sialyltransferase in mouse EL4 cells assessed as decrease in lectin binding after 3 days by biotinylated MAL2 lectin and streptavidin-PE based flow cytometry
Assay type: cell-based
Details: not given
Procedure, shortened: as §3

pEC50 | Compound
4.26 | COC(=O)C1(OC(C)=O)O[C@@H]([C@H](OC(C)=O)[C@@H](COC(C)=O)OC(C)=O)[C@H](NC(=O)OC(C)(C)C)[C@@H](OC(C)=O)[C@H]1F (some centres undefined)

Test system: B16-F10
Assay: Effect on total cell surface glycosylation in mouse B16F10 cells assessed as inhibition of biotinylated PSA-lectin binding at 102.4 uM after 3 days by flow cytometry
Assay type: cell-based
Details: b16-f10, 72 h
Procedure, shortened: as §1

Compound | Activity
COC(=O)C1(OC(C)=O)O[C@@H]([C@H](OC(C)=O)[C@@H](COC(C)=O)OC(C)=O)[C@H](NC(=O)OC(C)(C)C)[C@@H](OC(C)=O)[C@H]1F (some centres undefined) | Non-Toxic

Test system: not listed separately
Assay: Inhibition of sialyltransferase in HEK293 cells assessed as decrease in lectin binding after 3 days by biotinylated MAL2 lectin and streptavidin-PE based flow cytometry
Assay type: cell-based, Homo sapiens
Details: not given
Procedure, shortened: as §3

pEC50 | Compound
4.98 | COC(=O)C1(OC(C)=O)O[C@@H]([C@H](OC(C)=O)[C@@H](COC(C)=O)OC(C)=O)[C@H](NC(=O)OC(C)(C)C)[C@@H](OC(C)=O)[C@H]1F (some centres undefined)

Test system: B16-F10
Assay: Relative inhibitory potency, ratio of SiaFAc to compound EC50 for inhibition of sialyltransferase in mouse B16-F10 cells
Assay type: cell-based
Details: not given

Compound | Ratio EC50
COC(=O)C1(OC(C)=O)O[C@@H]([C@H](OC(C)=O)[C@@H](COC(C)=O)OC(C)=O)[C@H](NC(=O)OC(C)(C)C)[C@@H](OC(C)=O)[C@H]1F (some centres undefined) | 8

Test system: B16-F10
Assay: Inhibition of sialyltransferase in mouse B16-F10 cells assessed as recovery time for sialylation at 51.2 uM pretreated for 3 days followed by washing and re-seeding and measured after 6 days by biotinylated MAL2 lectin-based flow cytometry
Assay type: cell-based
Details: not given
Procedure, shortened: as §2

Compound | TIME [h]
COC(=O)C1(OC(C)=O)O[C@@H]([C@H](OC(C)=O)[C@@H](COC(C)=O)OC(C)=O)[C@H](NC(=O)OC(C)(C)C)[C@@H](OC(C)=O)[C@H]1F (some centres undefined) | 120 to 144

Test system: not listed separately
Assay: Inhibition of sialyltransferase in human THP1 cells assessed as decrease in lectin binding after 3 days by biotinylated MAL2 lectin and streptavidin-PE based flow cytometry
Assay type: cell-based
Details: not given
Procedure, shortened: as §3

pEC50 | Compound
5.89 | COC(=O)C1(OC(C)=O)O[C@@H]([C@H](OC(C)=O)[C@@H](COC(C)=O)OC(C)=O)[C@H](NC(=O)OC(C)(C)C)[C@@H](OC(C)=O)[C@H]1F (some centres undefined)

Test system: B16-F10
Assay: Effect on total cell surface glycosylation in mouse B16F10 cells assessed as inhibition of biotinylated WGA-lectin binding at 102.4 uM after 3 days by flow cytometry
Assay type: cell-based
Details: b16-f10, 72 h
Procedure, shortened: as §1

Compound | Activity
COC(=O)C1(OC(C)=O)O[C@@H]([C@H](OC(C)=O)[C@@H](COC(C)=O)OC(C)=O)[C@H](NC(=O)OC(C)(C)C)[C@@H](OC(C)=O)[C@H]1F (some centres undefined) | Non-Toxic

Test system: B16-F10
Assay: Cytotoxicity against mouse B16F10 cells assessed as reduction in metabolic activity at 204.8 uM after 3 days by MTT assay
Assay type: ADME, cell-based
Details: b16-f10, 72 h

Compound | Activity
COC(=O)C1(OC(C)=O)O[C@@H]([C@H](OC(C)=O)[C@@H](COC(C)=O)OC(C)=O)[C@H](NC(=O)OC(C)(C)C)[C@@H](OC(C)=O)[C@H]1F (some centres undefined) | Non-Toxic

Test system: not listed separately
Assay: Inhibition of sialyltransferase in mouse 9464D cells assessed as decrease in lectin binding after 3 days by biotinylated MAL2 lectin and streptavidin-PE based flow cytometry
Assay type: cell-based
Details: not given
Procedure, shortened: as §3

pEC50 | Compound
4.44 | COC(=O)C1(OC(C)=O)O[C@@H]([C@H](OC(C)=O)[C@@H](COC(C)=O)OC(C)=O)[C@H](NC(=O)OC(C)(C)C)[C@@H](OC(C)=O)[C@H]1F (some centres undefined)

Test system: not listed separately
Assay: Inhibition of sialyltransferase in human HeLa cells assessed as decrease in lectin binding after 3 days by biotinylated MAL2 lectin and streptavidin-PE based flow cytometry
Assay type: cell-based
Details: not given
Procedure, shortened: as §3

pEC50 | Compound
4.89 | COC(=O)C1(OC(C)=O)O[C@@H]([C@H](OC(C)=O)[C@@H](COC(C)=O)OC(C)=O)[C@H](NC(=O)OC(C)(C)C)[C@@H](OC(C)=O)[C@H]1F (some centres undefined)

Test system: B16-F10
Assay: Effect on total cell surface glycosylation in mouse B16F10 cells assessed as inhibition of biotinylated PNA lectin binding at 102.4 uM after 3 days by flow cytometry
Assay type: cell-based
Details: b16-f10, 72 h
Procedure, shortened: as §1

Compound | Activity
COC(=O)C1(OC(C)=O)O[C@@H]([C@H](OC(C)=O)[C@@H](COC(C)=O)OC(C)=O)[C@H](NC(=O)OC(C)(C)C)[C@@H](OC(C)=O)[C@H]1F (some centres undefined) | Non-Toxic

Test system: B16-F10
Assay: Cytotoxicity against mouse B16F10 cells assessed as reduction in metabolic activity at <51.2 uM after 3 days by MTT assay
Assay type: ADME, cell-based
Details: b16-f10, 72 h

Compound | Activity
COC(=O)C1(OC(C)=O)O[C@@H]([C@H](OC(C)=O)[C@@H](COC(C)=O)OC(C)=O)[C@H](NC(=O)OC(C)(C)C)[C@@H](OC(C)=O)[C@H]1F (some centres undefined) | Non-Toxic
